Laboratory results from ChEMBL document CHEMBL1138981, “Synthesis and SAR of 1,2-trans-(1-hydroxy-3-phenylprop-1-yl)cyclopentane carboxamide derivatives, a new class of sodium channel blockers” (Bioorg Med Chem Lett, 2006).

Columns and labels:
[1] = target: Sodium channel protein type 9 subunit alpha (Homo sapiens, UniProt Q15858); experiment: Inhibition of peripheral nerve sodium channel NaV1.7
hERG (KCNH2) [2] = target: T1, hERG (KCNH2) (Homo sapiens, UniProt Q12809); experiment: (§1) Displacement of [35S]-labeled MK499 from hERG at 10 uM; conditions: probe [35S]-MK499
[3] = Plasma clearance in rat at 1 mg/kg, iv; format: ADME, organism-based; set-up: dose 1 mg/kg, route intravenous
Rattus norvegicus [4] = experiment: AUC in rat at 2 mg/kg, po; format: ADME, organism-based, Plasma; set-up: dose 2 mg/kg, route oral; conditions: in vivo
[5] = Cmax in rat at 2 mg/kg, po; format: ADME, organism-based; set-up: dose 2 mg/kg, route oral; conditions: in vivo
Rattus norvegicus [6] = experiment: Anti-allodynic efficacy in rat chronic pain model at 3 mg/kg, po; format: ADME, organism-based; set-up: dose 3 mg/kg, route oral; conditions: in vivo
Outline: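 Chronic inflammatory pain induced in rats by intradermal injection of complete Freund's adjuvant (CFA). The read-out was reversal of CFA-induced allodynia after oral dosing.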

[7] = (§2) Stability in human liver microsome after 1 hr; format: ADME, microsomes; conditions: liver microsomes, read-out: Stability
[8] = (§3) Half life in rat at 1 mg/kg, iv; format: ADME, organism-based; set-up: dose 1 mg/kg, route intravenous; conditions: in vivo
[9] = (§4) Oral bioavailability in rat; format: ADME, organism-based; conditions: in vivo
hERG (KCNH2) [10] = target: T1, hERG (KCNH2); experiment: Displacement of [35S]-labeled MK499 from hERG at 1 uM; conditions: probe [35S]-MK499
Rattus norvegicus [11] = experiment: AUC in rat at 3 mg/kg, po; format: ADME, organism-based, Plasma; set-up: dose 3 mg/kg, route oral; conditions: in vivo
[12] = (§5) Cmax in rat at 3 mg/kg, po; format: ADME, organism-based; set-up: dose 3 mg/kg, route oral; conditions: in vivo
Liver microsomes = experiment: as §2; format: ADME; conditions: microsomes, 1 h
Rattus norvegicus [13] = experiment: as §3; format: ADME, organism-based; set-up: dose 1 mg/kg, route intravenous; conditions: in vivo
Rattus norvegicus [14] = experiment: as §4; format: ADME, organism-based; conditions: in vivo
[15] = target: Voltage-gated inwardly rectifying potassium channel KCNH2 (Homo sapiens, UniProt Q12809); experiment: as §1; conditions: 10 µM
Rattus norvegicus [16] = experiment: as §5; format: ADME, organism-based; set-up: dose 3 mg/kg, route oral; conditions: in vivo

Sequence of Sodium channel protein type 9 subunit alpha (Q15858 whole entry): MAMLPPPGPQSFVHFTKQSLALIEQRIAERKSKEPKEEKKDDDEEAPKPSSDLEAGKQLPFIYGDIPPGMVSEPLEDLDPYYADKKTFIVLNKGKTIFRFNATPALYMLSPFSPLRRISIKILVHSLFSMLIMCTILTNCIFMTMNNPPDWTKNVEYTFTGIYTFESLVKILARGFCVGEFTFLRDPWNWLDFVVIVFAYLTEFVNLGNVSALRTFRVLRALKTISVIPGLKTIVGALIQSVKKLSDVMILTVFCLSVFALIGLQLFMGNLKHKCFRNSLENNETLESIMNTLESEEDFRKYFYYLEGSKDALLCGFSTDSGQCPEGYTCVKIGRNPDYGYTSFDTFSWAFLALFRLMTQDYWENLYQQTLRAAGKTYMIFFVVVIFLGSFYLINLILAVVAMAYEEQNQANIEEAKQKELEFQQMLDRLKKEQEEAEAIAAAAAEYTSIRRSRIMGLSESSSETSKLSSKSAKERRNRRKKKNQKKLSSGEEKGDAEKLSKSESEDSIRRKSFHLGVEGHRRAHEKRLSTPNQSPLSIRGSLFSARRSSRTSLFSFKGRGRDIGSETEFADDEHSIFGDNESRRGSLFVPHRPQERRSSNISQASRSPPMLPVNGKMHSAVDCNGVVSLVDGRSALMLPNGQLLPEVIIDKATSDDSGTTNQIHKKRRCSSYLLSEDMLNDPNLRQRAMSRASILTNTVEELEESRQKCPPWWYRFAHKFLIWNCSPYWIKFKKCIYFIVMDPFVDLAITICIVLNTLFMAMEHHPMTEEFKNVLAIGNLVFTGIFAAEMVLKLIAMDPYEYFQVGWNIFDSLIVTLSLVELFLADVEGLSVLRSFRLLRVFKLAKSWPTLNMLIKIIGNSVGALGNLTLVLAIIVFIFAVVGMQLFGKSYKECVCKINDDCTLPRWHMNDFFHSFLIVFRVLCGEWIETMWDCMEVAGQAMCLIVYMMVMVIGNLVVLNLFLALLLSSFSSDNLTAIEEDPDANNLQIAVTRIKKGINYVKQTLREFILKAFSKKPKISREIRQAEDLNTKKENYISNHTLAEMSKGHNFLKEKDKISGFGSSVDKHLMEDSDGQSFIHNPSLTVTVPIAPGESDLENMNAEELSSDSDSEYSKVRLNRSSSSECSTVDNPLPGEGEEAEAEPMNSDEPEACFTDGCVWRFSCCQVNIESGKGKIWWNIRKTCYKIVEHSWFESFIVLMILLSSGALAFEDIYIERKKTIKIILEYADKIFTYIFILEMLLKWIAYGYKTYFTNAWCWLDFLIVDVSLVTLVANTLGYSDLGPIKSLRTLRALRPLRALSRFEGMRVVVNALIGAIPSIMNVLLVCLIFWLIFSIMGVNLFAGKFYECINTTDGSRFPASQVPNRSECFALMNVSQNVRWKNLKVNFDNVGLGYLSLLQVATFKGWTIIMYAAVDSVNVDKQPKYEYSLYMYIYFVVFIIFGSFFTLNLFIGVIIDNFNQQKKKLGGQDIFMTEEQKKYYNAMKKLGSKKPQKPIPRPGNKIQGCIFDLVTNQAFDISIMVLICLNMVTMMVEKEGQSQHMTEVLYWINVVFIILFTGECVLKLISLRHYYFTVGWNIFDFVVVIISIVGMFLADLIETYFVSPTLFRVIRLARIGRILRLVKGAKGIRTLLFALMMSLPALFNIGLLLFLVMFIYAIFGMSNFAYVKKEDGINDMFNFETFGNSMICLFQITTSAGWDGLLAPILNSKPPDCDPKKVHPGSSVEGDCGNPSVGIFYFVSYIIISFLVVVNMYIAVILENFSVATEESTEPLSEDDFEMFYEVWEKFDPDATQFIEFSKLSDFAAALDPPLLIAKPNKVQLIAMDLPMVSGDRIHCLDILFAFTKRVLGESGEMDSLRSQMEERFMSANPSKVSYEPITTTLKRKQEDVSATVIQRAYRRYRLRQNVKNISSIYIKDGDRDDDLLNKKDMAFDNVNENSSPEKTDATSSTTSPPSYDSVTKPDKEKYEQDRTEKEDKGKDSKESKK
T1 sequence (Q12809 whole entry): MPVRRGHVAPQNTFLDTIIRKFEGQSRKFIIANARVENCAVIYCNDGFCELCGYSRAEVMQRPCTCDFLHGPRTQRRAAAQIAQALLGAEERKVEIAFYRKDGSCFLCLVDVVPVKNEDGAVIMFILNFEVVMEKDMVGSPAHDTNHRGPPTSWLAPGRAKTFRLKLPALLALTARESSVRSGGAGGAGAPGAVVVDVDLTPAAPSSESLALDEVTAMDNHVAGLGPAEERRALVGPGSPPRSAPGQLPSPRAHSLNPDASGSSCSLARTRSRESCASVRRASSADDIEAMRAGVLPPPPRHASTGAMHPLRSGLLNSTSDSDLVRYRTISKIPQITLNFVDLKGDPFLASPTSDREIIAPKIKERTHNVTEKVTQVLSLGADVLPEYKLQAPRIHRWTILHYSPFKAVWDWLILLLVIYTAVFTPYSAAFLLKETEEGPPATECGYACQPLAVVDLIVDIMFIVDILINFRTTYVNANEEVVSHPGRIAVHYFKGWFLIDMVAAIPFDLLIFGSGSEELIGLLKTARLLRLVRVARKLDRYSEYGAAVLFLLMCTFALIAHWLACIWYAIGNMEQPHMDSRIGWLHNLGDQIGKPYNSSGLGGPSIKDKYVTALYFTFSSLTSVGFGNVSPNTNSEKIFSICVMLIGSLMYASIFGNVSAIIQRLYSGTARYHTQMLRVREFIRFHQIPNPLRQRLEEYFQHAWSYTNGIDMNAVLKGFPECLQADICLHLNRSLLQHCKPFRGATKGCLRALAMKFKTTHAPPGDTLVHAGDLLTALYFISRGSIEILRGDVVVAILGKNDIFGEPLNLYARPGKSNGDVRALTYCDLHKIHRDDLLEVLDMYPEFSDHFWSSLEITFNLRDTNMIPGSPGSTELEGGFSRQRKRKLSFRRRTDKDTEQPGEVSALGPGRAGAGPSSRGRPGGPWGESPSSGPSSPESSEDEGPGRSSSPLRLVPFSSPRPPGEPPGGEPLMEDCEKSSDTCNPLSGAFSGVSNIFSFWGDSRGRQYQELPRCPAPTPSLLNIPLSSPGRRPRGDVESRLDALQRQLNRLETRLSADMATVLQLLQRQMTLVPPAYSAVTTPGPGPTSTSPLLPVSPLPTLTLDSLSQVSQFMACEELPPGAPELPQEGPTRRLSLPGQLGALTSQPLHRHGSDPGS
Sequence of Voltage-gated inwardly rectifying potassium channel KCNH2 (Q12809 whole entry): as above

Row | IC50 [1] [µM] | SMILES | inhibition at 10 µM (hERG (KCNH2) [2]) [%] | further results
1 | > 3 | O=S(=O)(NC[C@@H]1CCC[C@H]1C(O)CCc1ccccc1)c1cc(Cl)cc(Cl)c1 (relative stereo) | 90 | 
2 | 0.44 | O=C(NCc1ccccc1C(F)(F)F)[C@@H]1CCC[C@H]1C(O)CCc1cccc(OC(F)(F)F)c1 (relative stereo) | 78 | 
3 | 0.23 | O=C(NCc1ccccc1)[C@@H]1CCC[C@H]1C(O)CCc1cccc(OC(F)(F)F)c1 (relative stereo) | 89 | 
4 | 0.87 | O=C(NCc1cc(Cl)cc(Cl)c1)[C@@H]1CCC[C@H]1C(O)CCc1ccc(OC(F)(F)F)cc1 (relative stereo) | 93 | 
5 | 1.49 | CN(Cc1ccccc1)C(=O)[C@@H]1CCC[C@H]1C(=O)NCc1ccc(OC(F)(F)F)cc1 (relative stereo) |  | 
6 | 0.63 | O=S(=O)(NC[C@@H]1CCC[C@H]1C(O)CCc1ccccc1)c1ccc(OC(F)(F)F)cc1 (relative stereo) | 90 | 
7 | > 3 | O=C(NCc1ccccc1)[C@@H]1CCC[C@H]1C(O)CCc1ccccc1 (relative stereo) |  | 
8 | 0.32 | O=C(NCc1ccccc1)[C@@H]1CCC[C@H]1C(O)CCc1ccccc1OC(F)(F)F (relative stereo) | 92 | 
9 | 0.29 | CN(Cc1ccc(-c2ccccc2S(N)(=O)=O)cc1)C(=O)[C@@H]1CCC[C@H]1C(=O)NCc1ccc(OC(F)(F)F)cc1 (relative stereo) | 54 | clearance [3]: 14 mL/min/kg; AUC (Rattus norvegicus [4]): 1.8 µM·h; Cmax [5]: 1000 nM; Efficacy (Rattus norvegicus [6]): 43%; remaining at 1 h [7]: 4%; half-life [8]: 1 h; bioavailability [9]: 44%
10 | > 3 | OC(CCc1ccccc1)[C@@H]1CCC[C@H]1OCCc1ccc(OC(F)(F)F)cc1 (relative stereo) | 70 | 
11 | > 3 | OC(CCc1ccccc1)[C@@H]1CCC[C@H]1OCCc1cc(Cl)cc(Cl)c1 (relative stereo) | 40 | 
12 | > 3 | O=C(NC[C@@H]1CCC[C@H]1C(O)CCc1ccccc1)c1cc(Cl)cc(Cl)c1 (relative stereo) | 79 | 
13 | 1.21 | COc1ccc(CCC(O)[C@@H]2CCC[C@H]2C(=O)NCc2cc(Cl)cc(Cl)c2)cc1 (relative stereo) | 70 | 
14 | 0.33 | O=C(NC[C@@H]1CCC[C@H]1C(O)CCc1ccccc1)c1ccc(OC(F)(F)F)cc1 (relative stereo) | 84 | inhibition at 1 µM (hERG (KCNH2) [10]): 45%
15 | 1.15 | O=C(NCc1cc(Cl)cc(Cl)c1)[C@@H]1CCC[C@H]1C(O)CCc1ccccc1OC(F)(F)F (relative stereo) | 73 | 
16 | 0.44 | O=C(NCc1cc(Cl)cc(Cl)c1)[C@@H]1CCC[C@H]1C(O)CCc1cccc(OC(F)(F)F)c1 (relative stereo) | 87 | 
17 | 0.98 | O=C(NCc1cc(Cl)cc(Cl)c1)[C@@H]1CCC[C@H]1C(O)CCc1ccccc1 (relative stereo) | 91 | 
18 | > 3 | CS(=O)(=O)c1ccc(CCC(O)[C@@H]2CCC[C@H]2C(=O)NCc2ccc(OC(F)(F)F)cc2)cc1 (relative stereo) |  | 
19 | 1.11 | OC(CCc1ccccc1)[C@@H]1CCC[C@H]1COCc1cc(Cl)cc(Cl)c1 (relative stereo) | 59 | 
20 | 0.82 | OC(CCc1ccccc1)[C@@H]1CCC[C@H]1COCc1ccc(OC(F)(F)F)cc1 (relative stereo) | 65 | 
21 | 0.64 | O=C(NCc1ccccc1)[C@@H]1CCC[C@H]1C(O)CCc1ccc(OC(F)(F)F)cc1 (stereo in doubt; 13) |  | AUC (Rattus norvegicus [11]): 5.3 µM·h; Cmax [12]: 1900 nM; Efficacy (Rattus norvegicus [6]): 25%; Stability (Liver microsomes): 13%; T1/2 (Rattus norvegicus [13]): 1.6 h; F (Rattus norvegicus [14]): 40%; Inhibition [15]: 52%
22 | 0.52 | O=C(NCc1ccccc1)[C@@H]1CCC[C@H]1C(O)CCc1ccc(OC(F)(F)F)cc1 (stereo in doubt; 13A) |  | Inhibition [15]: 68%
23 | 0.36 | O=C(NCc1ccccc1)[C@@H]1CCC[C@H]1C(O)CCc1ccc(OC(F)(F)F)cc1 (stereo in doubt; 13B) | 60 | AUC (Rattus norvegicus [11]): 9 µM·h; clearance [3]: 9 mL/min/kg; Cmax (Rattus norvegicus [16]): 2300 nM; Efficacy (Rattus norvegicus [6]): 31%; Stability (Liver microsomes): 49%; half-life [8]: 1.6 h; F (Rattus norvegicus [14]): 65%
